Data taken from ChEMBL document CHEMBL1833877, “Antinociceptive properties of bergenin” (J Nat Prod, 2011).
Calls of active or inactive are those of the source.

Legend:
Mus musculus [1] = test: Antinociceptive activity against formalin-induced pain in mouse assessed as paw licking during early phase (0 to 10 mins) at 100 mg/kg, ip administered 40 mins before formalin challenge; type: functional, organism-based; design: dose 100 mg/kg
Outline: (§1)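 Mice were acclimated 30 min in an observation chamber, then given 20 μL of 2.5% formalin sc into the dorsal hind paw. Dosing was ip (2% DMSO/saline vehicle) 40 min beforehand. Time spent licking the injected paw was scored over 0–10 min and 10–60 min. n = 6/group, means ± SEM, ANOVA with Tukey.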

Mus musculus [2] = test: Antinociceptive activity against formalin-induced pain in mouse assessed as paw licking during late phase (10 to 60 mins) at 50 mg/kg, ip administered 40 mins before formalin challenge; type: functional, organism-based; design: dose 50 mg/kg; outline: as §1
Mus musculus [3] = test: Antinociceptive activity against formalin-induced pain in mouse assessed as paw licking during late phase (10 to 60 mins) at 100 mg/kg, ip administered 40 mins before formalin challenge; type: functional, organism-based; design: dose 100 mg/kg; outline: as §1
Mus musculus [4] = test: Antinociceptive activity against Freund's complete adjuvant-induced paw inflammation in mouse assessed as reduction in paw edema at 100 mg/kg, ip administered 40 mins before CFA challenge measured after 4 hrs; type: functional, organism-based; design: dose 100 mg/kg
Outline: (§2)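 CFA (20 μL, 1 mg/mL heat-killed M. tuberculosis) was injected sc into the right hind plantar surface. Treatment was ip in 2% DMSO/saline 40 min before. Paw volume was read by plethysmometer before and after CFA, and edema taken as the volume difference (mm3/paw). n = 6 mice/group, means ± SEM, two-way ANOVA with Bonferroni.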

Mus musculus [5] = test: Antinociceptive activity against Freund's complete adjuvant-induced paw inflammation in mouse assessed as reduction in paw edema at 100 mg/kg, ip administered 40 mins before CFA challenge measured after 6 hrs; type: functional, organism-based; design: dose 100 mg/kg; outline: as §2
Mus musculus [6] = test: Inhibition of TNF-alpha production in Freund's complete adjuvant-induced mouse at 50 mg/kg, ip administered 40 mins before CFA challenge measured after 2 hrs by ELISA; type: functional, organism-based; design: dose 50 mg/kg
Outline: (§3)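 CFA was given intraplantar, with ip dosing (2% DMSO/saline vehicle) 40 min earlier. At 2 h, paw skin was taken under terminal halothane anesthesia. Tissue was extracted (100 mg/mL PBS with 0.4 M NaCl, 0.05% Tween 20 and protease inhibitors) and centrifuged at 3000g for 10 min. Supernatant was assayed by mouse ELISA, in pg/mL. n = 6/group.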

Mus musculus [7] = test: Inhibition of TNF-alpha production in Freund's complete adjuvant-induced mouse at 100 mg/kg, ip administered 40 mins before CFA challenge measured after 2 hrs by ELISA; type: functional, organism-based; design: dose 100 mg/kg; outline: as §3
Mus musculus [8] = test: Antinociceptive activity against Freund's complete adjuvant-induced paw inflammation in IL10-deficient C57BL/6 mouse assessed as reduction in mechanical hyperalgesia at 100 mg/kg, ip administered 40 mins before CFA challenge measured 2 to 6 hrs; type: functional, organism-based; design: dose 100 mg/kg
Outline: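 Mice, lightly halothane-anesthetized, got 20 μL complete Freund's adjuvant (1 mg/mL heat-killed M. tuberculosis in paraffin oil/mannide monooleate) sc into the right hind plantar surface. Treatment was ip in 2% DMSO/saline 40 min before CFA. Mechanical threshold was read with von Frey filaments by the up-down method at 2, 4 and 6 h. n = 6 mice/group, means ± SEM, two-way ANOVA with Bonferroni.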

Mus musculus [9] = test: Toxicity in mouse assessed as reduction in corporal mass at 50 mg/kg, ip for seven consecutive days relative to control; type: organism-based; design: dose 50 mg/kg, route intraperitoneal; conditions: in vivo
Outline: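 Male mice (22–28 g) weighed and dosed once daily ip for seven consecutive days with test agent or vehicle (2% DMSO in saline). Body mass, general appearance and toxic signs followed and compared with vehicle-treated mice. Data are means ± SEM, 6–9 animals per group.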

Mus musculus [10] = test: Toxicity in mouse assessed as change in general appearance at 50 mg/kg, ip for seven consecutive days relative to control; type: organism-based; design: dose 50 mg/kg, route intraperitoneal; conditions: in vivo
Outline: (§4)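 Mice were weighed and dosed ip once daily for 7 consecutive days, vehicle controls alongside, and monitored for toxic signs and general appearance. At the end, retro-orbital blood was taken under light anesthesia for leukocyte counts. Serum, from blood centrifuged at 2500 rpm for 15 min without anticoagulant, was used for ALT and AST.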

Mus musculus [11] = test: Toxicity in mouse assessed as liver function measuring serum ALT level at 50 mg/kg, ip for seven consecutive days relative to control; type: organism-based; design: dose 50 mg/kg, route intraperitoneal; conditions: in vivo; outline: as §4
Mus musculus [12] = test: Toxicity in mouse assessed as liver function measuring serum AST level at 50 mg/kg, ip for seven consecutive days relative to control; type: organism-based; design: dose 50 mg/kg, route intraperitoneal; conditions: in vivo; outline: as §4
Mus musculus [13] = test: Toxicity in mouse assessed as gastric inflammation at 50 mg/kg, ip for seven consecutive days relative to control; type: organism-based, Stomach; design: dose 50 mg/kg, route intraperitoneal; conditions: in vivo
Outline: (§5)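 After 7 daily ip doses, stomachs were cryosectioned at 3 μm and stained with H&E. Sections were scored blind 0–4 for inflammatory infiltrate, edema, epithelial loss and necrosis. Ten fields (40×) were read per section, means ± SEM.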

Mus musculus [14] = test: Toxicity in mouse assessed as gastric ulcer at 50 mg/kg, ip for seven consecutive days relative to control; type: organism-based, Stomach; design: dose 50 mg/kg, route intraperitoneal; conditions: in vivo; outline: as §5
Mus musculus [15] = test: Toxicity in mouse assessed as inflammatory cell infiltrate in gastric mucosa at 50 mg/kg, ip for seven consecutive days relative to control; type: organism-based; design: dose 50 mg/kg, route intraperitoneal; conditions: in vivo; outline: as §5
Mus musculus [16] = test: Toxicity in mouse assessed as edema in gastric mucosa at 50 mg/kg, ip for seven consecutive days relative to control; type: organism-based; design: dose 50 mg/kg, route intraperitoneal; conditions: in vivo; outline: as §5
Mus musculus [17] = test: Toxicity in mouse assessed as necrosis in gastric mucosa at 50 mg/kg, ip for seven consecutive days relative to control; type: organism-based; design: dose 50 mg/kg, route intraperitoneal; conditions: in vivo; outline: as §5
Mus musculus [18] = test: Toxicity in mouse assessed as reduction in corporal mass at 100 mg/kg, ip for seven consecutive days relative to control; type: organism-based; design: dose 100 mg/kg, route intraperitoneal; conditions: in vivo; outline: as §4
Mus musculus [19] = test: Toxicity in mouse assessed as change in general appearance at 100 mg/kg, ip for seven consecutive days relative to control; type: organism-based; design: dose 100 mg/kg, route intraperitoneal; conditions: in vivo; outline: as §4
Mus musculus [20] = test: Toxicity in mouse assessed as renal function measuring serum urea level at 100 mg/kg, ip for seven consecutive days relative to control; type: organism-based; design: dose 100 mg/kg, route intraperitoneal; conditions: in vivo
Outline: (§6)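 Once-daily ip dosing for seven consecutive days in male mice (22–28 g), with vehicle (2% DMSO in saline) as control. At the end of treatment, blood taken from the retro-orbital plexus under light anesthesia. Serum obtained without anticoagulant by centrifugation at 2500 rpm for 15 min, then assayed biochemically for urea and creatinine. Means ± SEM, 6–9 animals per group.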

Mus musculus [21] = test: Toxicity in mouse assessed as renal function measuring serum creatinine level at 100 mg/kg, ip for seven consecutive days relative to control; type: organism-based; design: dose 100 mg/kg, route intraperitoneal; conditions: in vivo; outline: as §6
Mus musculus [22] = test: Toxicity in mouse assessed as liver function measuring serum ALT level at 100 mg/kg, ip for seven consecutive days relative to control; type: organism-based; design: dose 100 mg/kg, route intraperitoneal; conditions: in vivo; outline: as §4
Mus musculus [23] = test: Toxicity in mouse assessed as leukogram at 100 mg/kg, ip for seven consecutive days relative to control; type: organism-based; design: dose 100 mg/kg, route intraperitoneal; conditions: in vivo; outline: as §4
Mus musculus [24] = test: Toxicity in mouse assessed as gastric inflammation at 100 mg/kg, ip for seven consecutive days relative to control; type: organism-based, Stomach; design: dose 100 mg/kg, route intraperitoneal; conditions: in vivo; outline: as §5
Mus musculus [25] = test: Toxicity in mouse assessed as gastric ulcer at 100 mg/kg, ip for seven consecutive days relative to control; type: organism-based, Stomach; design: dose 100 mg/kg, route intraperitoneal; conditions: in vivo; outline: as §5
Mus musculus [26] = test: Toxicity in mouse assessed as edema in gastric mucosa at 100 mg/kg, ip for seven consecutive days relative to control; type: organism-based; design: dose 100 mg/kg, route intraperitoneal; conditions: in vivo; outline: as §5
Mus musculus [27] = test: Toxicity in mouse assessed as necrosis in gastric mucosa at 100 mg/kg, ip for seven consecutive days relative to control; type: organism-based; design: dose 100 mg/kg, route intraperitoneal; conditions: in vivo; outline: as §5
Mus musculus [28] = test: Neurotoxicity in mouse assessed as effect on motor coordination at 100 mg/kg, ip after 40 mins by Rotarod test; conditions: in vivo

COc1c(O)cc2c(c1O)[C@@H]1O[C@H](CO)[C@@H](O)[C@H](O)[C@H]1OC2=O [BERGENIN]
active: Activity (Mus musculus [1]) | Activity (Mus musculus [2]) | Activity (Mus musculus [3]) | Activity (Mus musculus [4]) | inhibition (Mus musculus [6]) | inhibition (Mus musculus [7]) | Activity (Mus musculus [8])
Non-toxic: Activity (Mus musculus [9]) | Activity (Mus musculus [10]) | Activity (Mus musculus [11]) | Activity (Mus musculus [12]) | Activity (Mus musculus [13]) | Activity (Mus musculus [14]) | Activity (Mus musculus [15]) | Activity (Mus musculus [16]) | Activity (Mus musculus [17]) | Activity (Mus musculus [18]) | Activity (Mus musculus [19]) | Activity (Mus musculus [20]) | Activity (Mus musculus [21]) | Activity (Mus musculus [22]) | Activity (Mus musculus [23]) | Activity (Mus musculus [24]) | Activity (Mus musculus [25]) | Activity (Mus musculus [26]) | Activity (Mus musculus [27]) | Activity (Mus musculus [28])
inactive: Activity (Mus musculus [5])
